Source: ChEMBL document CHEMBL4270511, “Rational design and screening of peptide-based inhibitors of heat shock factor 1 (HSF1)” (Bioorg Med Chem, 2018)
Active and inactive are the calls of the source. The calls are words filed in the database; no cut-off is given here.

Columns and labels:
[1] = molecular target: T1, Heat shock factor protein 1 (Homo sapiens) (UniProt Q00613); assay: Inhibition of recombinant human HSF1 expressed in Escherichia coli BL21 (DE3) assessed as reduction in HSF1 trimer-5-fluorescein labeled HSE interaction at 400 uM preincubated for 1 hr followed by DNA tracer addition and measured after 15 mins by competitive fluorescence polarization assay
T1 sequence (whole entry): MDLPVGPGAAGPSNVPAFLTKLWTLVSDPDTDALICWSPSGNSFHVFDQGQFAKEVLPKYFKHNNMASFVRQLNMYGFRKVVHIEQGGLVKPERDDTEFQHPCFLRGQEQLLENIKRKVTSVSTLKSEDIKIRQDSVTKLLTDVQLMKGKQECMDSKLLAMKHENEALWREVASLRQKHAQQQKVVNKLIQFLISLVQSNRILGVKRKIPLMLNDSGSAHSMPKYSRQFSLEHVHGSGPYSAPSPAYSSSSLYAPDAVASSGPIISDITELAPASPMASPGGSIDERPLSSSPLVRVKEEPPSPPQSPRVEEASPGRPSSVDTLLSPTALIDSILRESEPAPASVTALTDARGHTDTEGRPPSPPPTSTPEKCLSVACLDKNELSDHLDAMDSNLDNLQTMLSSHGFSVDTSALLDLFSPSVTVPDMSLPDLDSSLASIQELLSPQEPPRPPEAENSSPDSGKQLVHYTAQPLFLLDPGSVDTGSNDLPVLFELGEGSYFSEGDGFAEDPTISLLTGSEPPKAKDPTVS
Summary of the method: (§1)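 His-HSF1 trimer, expressed in BL21 E. coli and isolated by SEC, was shaken with peptide in DMSO for 1 h at room temperature. 5-fluorescein HSE tracer was then added to give final 250 nM trimer, 15 nM tracer and 5% DMSO, followed by 15 min shaking. FP read at 485/530 nm. Single-point final peptide level 400 μM, scored as % inhibition relative to DMSO and tracer-only signals. Dose-response used serial dilutions from 800 μM, with nonlinear-regression IC₅₀ fitting. Duplicates.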

[2] = molecular target: T1, Heat shock factor protein 1 (Homo sapiens); assay: (§2) Inhibition of recombinant human HSF1 expressed in Escherichia coli BL21 (DE3) assessed as reduction in HSF1 trimer-5-fluorescein labeled HSE interaction preincubated for 1 hr followed by DNA tracer addition and measured after 15 mins by competitive fluorescence polarization assay; summary of the method: as §1
[3] = molecular target: T2, Heat shock factor protein 1 (Homo sapiens, UniProt Q00613); assay: as §2; summary of the method: as §1
T2 sequence (Q00613 whole entry): T1 sequence (whole entry)

[4] = molecular target: T1, Heat shock factor protein 1 (Homo sapiens); assay: (§3) Inhibition of recombinant human HSF1 expressed in Escherichia coli BL21 (DE3) assessed as reduction in HSF1 trimer-5-fluorescein labeled HSE interaction preincubated of protein with DNA tracer up to 24 hrs followed by compound addition and measured after 15 mins by fluorescence polarization assay; details: in the assay text read “measured after 1 hr” for “measured after 15 mins”
Summary of the method: (§4)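 Peptide added to a pre-formed complex of HSF1 trimer (250 nM) and 5-fluorescein HSE tracer (15 nM), then co-incubated a further 1 h before FP reading at 485/530 nm. Buffer was 25 mM HEPES, 75 mM NaCl, pH 7.5, 10 mM MgCl₂, 0.01% Triton-X. IC₅₀ from nonlinear regression; duplicate experiments.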

[5] = molecular target: T2, Heat shock factor protein 1; assay: as §3; details: in the assay text read “measured after 1 hr” for “measured after 15 mins”; summary of the method: as §4
[6] = molecular target: T1, Heat shock factor protein 1 (Homo sapiens); assay: Disruption of full length human HSF1 trimer structure at 20 uM after 30 mins by size-exclusion chromatographic method
Summary of the method: (§5)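 SEC-purified full-length human HSF1 trimer (2 μM) incubated with 20 μM peptide (10-fold molar excess) or DMSO (2% v/v) at 4 °C for 30 min. Samples then run on Sephacryl S-400 SEC, and collected fractions analysed by immunoblot to follow oligomeric state.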

[7] = molecular target: T1, Heat shock factor protein 1 (Homo sapiens); assay: Disruption of full length human HSF1 trimer structure at 20 uM after 30 mins by SDS-PAGE analysis
[8] = molecular target: T1, Heat shock factor protein 1 (Homo sapiens); assay: Disruption of full length human HSF1 trimer structure at 20 uM after 30 mins by Western blot analysis; summary of the method: as §5
DNA = assay: Binding affinity to 5-fluorescein labeled HSE DNA (unknown origin) after 15 mins to 24 hrs by fluorescence polarization method; type: nucleic-acid assay
Summary of the method: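 Tracer-binding control: peptides serially diluted from 400 μM, incubated with 15 nM 5-fluorescein HSE tracer alone (no protein) for 15 min, 1 h, 3 h and 24 h. Read by FP at excitation 485 nm and emission 530 nm, with 15-min mP values plotted. Buffer was 25 mM HEPES, 75 mM NaCl, pH 7.5, 10 mM MgCl₂, 0.01% Triton-X. Triplicates.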

Q: Ac-DAMDSNL-NH2 was tested. Which inhibition [1] did it give?
A: 21%

Q: For Ac-DKNELSDHL-NH2, which inhibition [1] is on record?
A: 0.4%

Q: How did the inhibition [1] turn out when Ac-DKNELSDHLDAMDSNL-NH2 was run?
A: 91%

Q: What about the inhibition [2] of the same substance?
A: Dose-dependent effect

Q: What about the IC50 [3] of the same substance?
A: 13 µM

Q: What about the inhibition [4] of the same substance?
A: Dose-dependent effect

Q: And the IC50 [5]?
A: 14 µM

Q: What about the Activity [6] of the same substance?
A: inactive

Q: And the Activity [7]?
A: inactive

Q: And the Activity [8]?
A: inactive

Q: With Ac-DVQLMKGKQECMDSKLLAMKHENEALWREV-NH2 as the substance, how does the inhibition [1] read?
A: 8.1%

Q: Which results are given for Ac-HLDAMDSNLDNLQTMLSSHGFSVDTSALLD-NH2?
A: inhibition [1]: 64%; inhibition [2]: Dose-dependent effect; IC50 [3]: 150 µM

Q: With Ac-IKIRQDSVTKLLTDVQLMKGKQECMDSK-NH2 as the substance, how does the inhibition [1] read?
A: > 100%

Q: For Ac-LAMKHENEAL-NH2, which inhibition [1] is on record?
A: 8.2%

Q: For Ac-LAMKHENEALWREVASLRQKHAQQQKVVNKL-NH2, which Activity (DNA) is on record?
A: Active

Q: Which inhibition [1] does the source give for Ac-RQKHAQQQKVVNKL-NH2 here?
A: 22%

Q: Which inhibition [1] does the source give for Ac-WREVASL-NH2 here?
A: 27%
